Consider 14 compounds from PubChem BioAssay.

Activity calls are given as the source filed them.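 How the source made its calls, unless noted: active means inhibition above 20% together with a positive visual image hit; inconclusive means visual image hit but inhibition not above 20%; inactive means no visual image hit.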

The nature of test [1]: inhibitors of TNFa-induced NFkB p65 translocation, primary screen, imaging, HUVEC, MLSMR starter and 10KST1 sets (AID 438).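 Further: compound added about 3h40 before a 20 min TNFalpha stimulation.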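 On inhibition: signal is the nuclear over cytoplasmic p65 intensity ratio per well.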 The conditions noted are these: HUVEC TNFa-induced p65 nuclear translocation; cell count: measured here: nuclei count (cytotoxicity indicator), at 2.08 µM; inhibition: at 2 µM, stronger effect = higher value, 0% TNFa-plus-vehicle, 100% no-TNFa wells.
Test [2] can be described thus: inhibitors of mutant huntingtin aggregation, primary screen, imaging, exon1htt(103Q)mCFP cells, high-content imaging (AID 483;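 active means visual image review flags a hit and inhibition of aggregation exceeds 20%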;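 further: compound exposure lasted 3 days before fixation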;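 on nuclei count: percent of the per-plate median nuclei count of sample wells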). The following applies: exon1htt(103Q)mCFP cell line, aggregate imaging, at 2 µM; inhibition of aggregation: stronger effect = higher value; nuclei count: measured here: cell count, toxicity.
Test [3] can be described thus: inhibitors of E-selectin induction by TNFa, primary screen, imaging, HUVEC, immunofluorescence, MLSMR starter and 10KST1 sets (AID 487;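 active means visually confirmed hit in the image check and inhibition above 20%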;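 on inhibition: signal is fraction of cell area covered by stained E-selectin grains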;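 on nuclei count: 100% = median nuclei count of all wells on the same plate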). The following applies: HUVEC TNFalpha-induced E-selectin immunofluorescence imaging, at 2 µM; inhibition: stronger effect = higher value; nuclei count: measured here: cell number, toxicity.
Test [4] addresses Voltage-gated potassium channel subunit beta-2 (Rattus norvegicus) (UniProt P62483). Description: KvBeta enzyme negative modulators, primary screen, biochemical, NADPH fluorescence (AID 622;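 active means fluorescence slope higher than the sample average by over 3 SD, cut at about -0.22 in these data, passing the limit was not always enough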;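 further: slope of raw intensity against log time taken from 70 to 1610 s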). The following applies: recombinant KvBeta, 4-cyanobenzaldehyde reduction, at 10 µM, stronger effect = higher value.
For test [5] the target is unchanged. Nature of the test: KvBeta positive modulators, primary screen, biochemical, NADPH fluorescence (AID 623;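 active means NADPH fluorescence slope more negative than the mean of all samples by about 3 SD, 99.7% confidence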;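 further: fluorescence intensity change per second fitted from 20 to 320 s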). The conditions noted are these: Recombinant KvBeta, NADPH fluorescence decrease slope, 10 min; at 10 µM; stronger effect = lower value.
The target in test [6] is Muscarinic acetylcholine receptor M4 (Homo sapiens) (UniProt P08173). Description: compounds altering M4/GIRK thallium flux, either direction, primary screen, M4 allosteric agonist project, cell-based, HEK293 M4/GIRK, BTC-AM (AID 625;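 active means fluorescence slope after compound addition differing from the mean of all tested samples at 99.7% confidence, mostly higher but some lower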;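 further: thallium influx through GIRK channels coupled to M4 in HEK293 cells with BTC-AM dye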). The conditions noted are these: at 10 µM, actives lie on both sides. The gist of the method: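 Material: HEK293 cells with M4 receptor and GIRK channels; Times: cells overnight at 37 °C, BTC-AM loading 1 h, reads 2 min total; Technique: kinetic BTC-AM fluorescence sampled at 1 Hz, 10 s pre-addition baseline; Read-out basis: slope over 15–24 s of trace normalized to starting intensity; Controls: carbachol positive, DMSO negative.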

Test [7] in a line: inhibitors of Sendai virus-induced IRF3 signaling, primary screen, TLR/RLR signaling modifier project, cell-based, Sendai virus stimulus, luciferase, 10K MLSCN set (AID 602276;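 active means inhibition at or above 50% at 10 µM; inactive means inhibition below 50%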;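 further: firefly luciferase from ISG56 promoter only with Renilla not read in this screen; 0% = Sendai virus plus DMSO and 100% = medium plus DMSO without virus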). The conditions noted are these: HEK293 RL24 IRF3 luciferase reporter, at 10 µM, stronger effect = higher value.
A short description of test [8]: inhibitors of poly I:C-induced TLR3 signaling, primary screen, cell-based, poly I:C stimulus, luciferase, 10K MLSCN set (AID 602277;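 active means inhibition of the reporter signal at or above 50%; inactive means inhibition below 50%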). The following applies: HEK293-TLR3 RL24 IRF3 luciferase reporter, at 10 µM, stronger effect = higher value.

Chain of Muscarinic acetylcholine receptor M4 (Homo sapiens) (P08173 whole entry, looked up): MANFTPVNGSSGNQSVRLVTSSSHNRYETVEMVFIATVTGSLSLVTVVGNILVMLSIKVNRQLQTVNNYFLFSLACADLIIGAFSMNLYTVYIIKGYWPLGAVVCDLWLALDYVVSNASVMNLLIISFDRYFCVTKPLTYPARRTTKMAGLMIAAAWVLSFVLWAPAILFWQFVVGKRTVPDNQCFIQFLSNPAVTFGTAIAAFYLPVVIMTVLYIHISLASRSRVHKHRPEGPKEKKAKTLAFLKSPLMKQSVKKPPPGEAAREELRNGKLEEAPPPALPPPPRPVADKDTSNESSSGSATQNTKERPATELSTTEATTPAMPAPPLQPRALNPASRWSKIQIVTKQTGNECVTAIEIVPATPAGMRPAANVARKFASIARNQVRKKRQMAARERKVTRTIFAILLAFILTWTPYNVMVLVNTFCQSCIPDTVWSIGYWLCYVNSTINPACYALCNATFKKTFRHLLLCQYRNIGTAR
Chain of Voltage-gated potassium channel subunit beta-2 (Rattus norvegicus) (P62483 whole entry, looked up): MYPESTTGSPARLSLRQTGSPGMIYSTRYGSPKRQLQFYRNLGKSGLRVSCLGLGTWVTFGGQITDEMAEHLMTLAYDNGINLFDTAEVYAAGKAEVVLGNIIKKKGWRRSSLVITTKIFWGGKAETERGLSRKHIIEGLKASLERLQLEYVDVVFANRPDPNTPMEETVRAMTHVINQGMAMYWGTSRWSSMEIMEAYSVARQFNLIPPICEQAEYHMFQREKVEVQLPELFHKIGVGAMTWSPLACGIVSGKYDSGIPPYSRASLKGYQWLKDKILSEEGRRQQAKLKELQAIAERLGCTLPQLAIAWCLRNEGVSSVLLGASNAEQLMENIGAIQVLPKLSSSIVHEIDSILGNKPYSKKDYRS

Broadly, the inhibition is the relative decrease from the control value, in per cent. Regarding `COc1ccc(CN2C(=O)CN=C2Nc2ccc(C)cc2C)cc1`, the cell count in test [1] stood at 809. Besides, the inhibition in test [1] was -7.5% (inactive); in test [3], -3.6% (inactive); in test [7], 16.8% (inactive); in test [8], 23% (inactive). The inhibition of aggregation in test [2] is -10.3% (inactive). Also, the nuclei count in test [2] was determined as 122%; in test [3] it was 95.6%. Also, the fluorescence slope is -0.555 (inactive) in test [4] and 0.00584 (inactive) in test [6]. The NADPH fluorescence slope in test [5] was 6.9e-05 (inactive).
In the case of `O=C(CS(=O)(=O)c1cn(Cc2ccc(F)cc2)c2ccccc12)N1CCCCC1`, in test [1], the cell count stood at 474. Also, the inhibition in test [1] was -0.2% (inactive); in test [3] it was 16.9% (inactive); in test [7], 3.28% (inactive); in test [8], 11.2% (inactive). Further, the inhibition of aggregation in test [2] is -5% (inactive). In addition, the nuclei count worked out at 116% in test [2] and 110% in test [3]. Also, the fluorescence slope is -0.303 (inactive) in test [4] and 0.00645 (inactive) in test [6]. In addition, the NADPH fluorescence slope in test [5] is -6.4e-05 (inactive).
In the case of `Cc1cc(C)n2cc(CSCc3ccco3)nc2n1`, the cell count in test [1] was 566. The inhibition in test [1] is -13.6% (inactive); in test [3], 18.2% (inactive); in test [7], 11.1% (inactive); in test [8] it was 8.26% (inactive). In addition, the inhibition of aggregation in test [2] was 4.9% (inactive). The nuclei count in test [2] stood at 89.3%; in test [3] it was 88.2%. In addition, the fluorescence slope in test [4] is -0.238 (inactive); in test [6], 0.00628 (inactive). For the same compound, the NADPH fluorescence slope in test [5] was -2.7e-05 (inactive).
Consider `Cc1ccc(CS(=O)(=O)CCC(=O)NCC2CCCO2)cc1` (centres undefined), for which the cell count in test [1] worked out at 470. For the same compound, the inhibition in test [1] was 7% (inactive); in test [3] it was -191% (inactive); in test [7] it was 6.62% (inactive); in test [8] it was 8.68% (inactive). Further, the inhibition of aggregation in test [2] is 1.1% (inactive). Also, the nuclei count in test [2] amounted to 99.3%; in test [3], 121%. In addition, the figures for the fluorescence slope in test [4] and in test [6] were -0.31 (inactive) and 0.00623 (inactive), respectively. Besides, in test [5], the NADPH fluorescence slope is -4.6e-05 (inactive).
With `CC(C)N(C(=O)COC(=O)c1ccc(O)cc1)C(C)C`, the cell count in test [1] was 467. The inhibition in test [1] is 1% (inactive); in test [3], -8.7% (inactive); in test [7], 17.3% (inactive); in test [8] it was 14.3% (inactive). Further, in test [2], the inhibition of aggregation was 12.6% (inactive). The values for the nuclei count in test [2] and in test [3] were 112% and 121%, respectively. The fluorescence slope is -0.553 (inactive) in test [4] and 0.00574 (inactive) in test [6]. Also, the NADPH fluorescence slope in test [5] is -3.1e-05 (inactive).
Turning to `C#CC(CO)N(CCN(Cc1ccccc1)C(C#C)CO)Cc1ccccc1` (centres undefined), the cell count in test [1] is 370. The inhibition in test [1] was 1.8% (inactive); in test [3], -29.5% (inactive); in test [7] it was 15.5% (inactive); in test [8], 20.6% (inactive). In test [2], the inhibition of aggregation was -12.5% (inactive). Besides, the nuclei count in test [2] was 104%; in test [3], 112%. Further, the fluorescence slope is -0.329 (inactive) in test [4] and 0.00458 (inactive) in test [6]. In test [5], the NADPH fluorescence slope was -5.4e-05 (inactive).
In the case of `COc1ccc(OC)c(Nc2cc(-c3ccccc3)nc(N)n2)c1`, the cell count in test [1] amounted to 423. For the same compound, the inhibition in test [1] is 9.2% (inactive); in test [3], -25.1% (inactive); in test [7] it was 46.6% (inactive); in test [8], 86.6% (active). For the same compound, the inhibition of aggregation in test [2] was -34.6% (inactive). Moreover, the nuclei count was found to be 0.5% in test [2] and 115% in test [3]. For the same compound, the fluorescence slope is -0.548 (inactive) in test [4] and 0.00508 (inactive) in test [6]. In test [5], the NADPH fluorescence slope was 4.9e-06 (inactive).
`CCN(CC)C(=O)CSc1nc2ccccc2c(=O)n1CCC(=O)NCc1ccc(F)cc1`: in test [1], the cell count came to 471. Also, the inhibition was -6.6% (inactive) in test [1], -22% (inactive) in test [3], -10.2% (inactive) in test [7] and -7.71% (inactive) in test [8]. Moreover, in test [2], the inhibition of aggregation was 15.2% (inactive). The nuclei count in test [2] was 108%; in test [3], 112%. For the same compound, the figures for the fluorescence slope in test [4] and in test [6] were -0.516 (inactive) and 0.00599 (inactive), respectively. In test [5], the NADPH fluorescence slope was 5.1e-05 (inactive).
Regarding `O=C1C2C3C=CC(C3)C2C(=O)N1CNc1ccc(O)cc1` (centres undefined), in test [1], the cell count is 307. The inhibition is 8.9% (inactive) in test [1], 32.1% (inactive) in test [3], 4.46% (inactive) in test [7] and 2.67% (inactive) in test [8]. Also, the inhibition of aggregation in test [2] was -9.8% (inactive). Also, the nuclei count stood at 108% in test [2] and 106% in test [3]. The fluorescence slope is -0.507 (inactive) in test [4] and 0.00588 (inactive) in test [6]. Further, in test [5], the NADPH fluorescence slope was 2.6e-05 (inactive).
On to `CCCCC(CC)Cn1c2nc3ccccc3nc2c2c(=N)oc(C)nc21` (centres undefined), for which, in test [1], the cell count came out at 624. For the same compound, the inhibition is 15.7% (inactive) in test [1], -5.3% (inactive) in test [3], 16.1% (inactive) in test [7] and 15.4% (inactive) in test [8]. The inhibition of aggregation in test [2] was 23.1% (inactive). The results for the nuclei count in test [2] and in test [3] were 64.9% and 97.3%, respectively. The fluorescence slope in test [4] was -0.196 (inactive); in test [6], 0.00498 (inactive). In test [5], the NADPH fluorescence slope was 4.4e-06 (inactive).
Take `O=C(c1cccc(Cl)c1)N1CCN(Cc2ccncc2)CC1`: the cell count in test [1] amounted to 702. Further, the inhibition in test [1] is 3.1% (inactive); in test [3] it was -87.8% (inactive); in test [7] it was 3.71% (inactive); in test [8], 7.08% (inactive). Besides, the inhibition of aggregation in test [2] is 1.7% (inactive). For the same compound, the nuclei count was determined as 106% in test [2] and 109% in test [3]. Moreover, the fluorescence slope in test [4] was -0.537 (inactive); in test [6] it was 0.00543 (inactive). In addition, in test [5], the NADPH fluorescence slope is 0.000145 (inactive).
On to `O=C(O)CCCCCNc1nc(=S)[nH]c2ccccc12`, for which the cell count in test [1] is 494. The inhibition in test [1] is -7.5% (inactive); in test [3] it was 9.6% (inactive); in test [7], 11.5% (inactive); in test [8], 19.2% (inactive). Moreover, the inhibition of aggregation in test [2] is 20% (inactive). Further, the nuclei count in test [2] turned out to be 102%; in test [3] it was 105%. The fluorescence slope was -0.384 (inactive) in test [4] and 0.0068 (inactive) in test [6]. Further, the NADPH fluorescence slope in test [5] was 2.9e-05 (inactive).
As for `C=CCn1c(C)cc(C(=O)CSc2nc3ccccc3c(=O)[nH]2)c1C`, the cell count in test [1] was found to be 278. Also, the inhibition is -0.8% (inactive) in test [1], -59.5% (inactive) in test [3], -41.3% (inactive) in test [7] and -75.7% (inactive) in test [8]. Also, the inhibition of aggregation in test [2] was 11.4% (inactive). The nuclei count came out at 92% in test [2] and 104% in test [3]. Moreover, the fluorescence slope in test [4] was -0.52 (inactive); in test [6], 0.0056 (inactive). Besides, the NADPH fluorescence slope in test [5] is -3.3e-05 (inactive).
Turning to `CCOC(=O)N1CCC2(CC1)CC(=O)c1c(ccc3oc(C(=O)O)c(C)c13)O2`, the cell count in test [1] came to 313. The inhibition in test [1] is -4.1% (inactive); in test [3] it was -83.8% (inactive); in test [7] it was 0.598% (inactive); in test [8], 11.3% (inactive). The inhibition of aggregation in test [2] was -17.7% (inactive). Moreover, the nuclei count turned out to be 99% in test [2] and 105% in test [3]. The figures for the fluorescence slope in test [4] and in test [6] were -0.413 (inactive) and 0.00564 (inactive), respectively. In addition, in test [5], the NADPH fluorescence slope was -1.7e-05 (inactive).
